Test results taken from ChEMBL document CHEMBL4196138, “Antiproliferative Carvotacetones from Sphaeranthus africanus” (J Nat Prod, 2018).

How the values were obtained:
[1] = tested on: HCT-116; assay: Cytotoxicity against human HCT116 cells after 72 hrs by XTT assay; type: functional, cell-based; conditions: HCT-116, 72 h
How it was run: (§1)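 HCT-116 and U-251 cells grown in high-glucose DMEM with 4 mM L-glutamine, 10% FBS, and 1% penicillin/streptomycin at 37 °C in 5% CO2. 5000 cells/well were attached overnight, then treated 72 h (final DMSO 0.5%; vinblastine 0.01 μM as positive control). XTT was measured photometrically 1.5 h after addition. IC50 by four-parameter logistic fit; mean ± SEM of six independent experiments.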

[2] = tested on: MDA-MB-231; assay: Cytotoxicity against human MDA-MB-231 cells after 72 hrs by XTT assay; type: functional, cell-based; conditions: MDA-MB-231, 72 h
How it was run: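 MDA-MB-231 breast cancer cells kept in RPMI 1640 with 2 mM L-glutamine, 10% FBS, and penicillin/streptomycin at 37 °C in 5% CO2. 5000 cells/well were grown overnight, then exposed 72 h to compounds (final DMSO 0.5%, vehicle control; vinblastine 0.01 μM as positive control). Photometric XTT readout after 1.5 h. Four-parameter logistic IC50; six independent experiments, mean ± SEM.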

[3] = tested on: U-251; assay: Cytotoxicity against human U251 cells after 72 hrs by XTT assay; type: functional, cell-based; conditions: U-251, 72 h; how it was run: as §1
[4] = tested on: CCRF-CEM; assay: Cytotoxicity against human CCRF-CEM cells after 72 hrs by XTT assay; type: functional, cell-based
How it was run: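 CCRF-CEM leukemia cells in RPMI 1640 with 2 mM L-glutamine, 10% FBS, and penicillin/streptomycin at 37 °C in 5% CO2. 10 000 cells/well were exposed 72 h to a concentration series (final DMSO 0.5%, vehicle control; vinblastine 0.01 μM as positive control). XTT was read photometrically after 4 h. Four-parameter logistic IC50; mean ± SEM, n = 6 independent experiments.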

[5] = tested on: HEK293; assay: Cytotoxicity against HEK293 cells after 72 hrs by XTT assay; type: cell-based; conditions: Homo sapiens, HEK293, 72 h
How it was run: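 HEK-293 cells in DMEM:Ham's F12 (1:1) with 2 mM L-glutamine, 10% FBS, and 1% penicillin/streptomycin at 37 °C in 5% CO2. 10 000 cells/well were treated 72 h with compounds from DMSO stocks (final DMSO 0.5%; vehicle controls). XTT plus electron coupling reagent was added and read photometrically. IC50 from a four-parameter logistic fit; mean ± SEM of six independent experiments.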

Row | SMILES | IC50 [1] [nM] | IC50 [2] [nM] | IC50 [3] [nM] | IC50 [4] [nM] | IC50 [5] [nM]
1 | C/C=C(/C)C(=O)O[C@@H]1C(=O)C(CO)=C[C@@H](OC(=O)/C(C)=C/C)[C@H]1C(C)C | 2500 | 2000 | 2100 | 1300 | 3000
2 | C/C=C(/C)C(=O)O[C@@H]1C=C(CO)C(=O)[C@@H](O)[C@@H]1C(C)C | 9500 | 6500 | 4300 | 1500 | 5500
3 | C/C=C(/C)C(=O)O[C@@H]1C(=O)C(CO)=C[C@@H](OC(=O)/C(C)=C\C)[C@H]1C(C)C | 3900 | 1800 | 3000 | 800 | 2500
4 | C/C=C(/C)C(=O)O[C@@H]1C=C(CO)C(=O)[C@@H](OC(=O)[C@](C)(O)[C@@H](C)Cl)[C@@H]1C(C)C | 2900 | 1500 | 2100 | 600 | 2800
5 | C/C=C(/C)C(=O)O[C@@H]1C=C(CO)C(=O)[C@@H](OC(=O)[C@]2(C)O[C@@H]2C)[C@@H]1C(C)C | 2600 | 2000 | 2900 | 1200 | 3000
6 | CC[C@]1(O)C[C@@H]2CN(CCc3c([nH]c4ccccc34)[C@@](C(=O)OC)(c3cc4c(cc3OC)N(C)[C@H]3[C@@](O)(C(=O)OC)[C@H](OC(C)=O)[C@]5(CC)C=CCN6CC[C@]43[C@@H]65)C2)C1 [VINBLASTINE] | 8.7 |  |  |  | 27
